In ChEMBL document CHEMBL1128644, “(+/-)-(N-alkylamino)benzazepine analogs: novel dopamine D1 receptor antagonists” (J Med Chem, 1995):

Tests used:
D(1A) dopamine receptor = D(1A) dopamine receptor (Rattus norvegicus, UniProt P18901)
D(2) dopamine receptor = D(2) dopamine receptor (Rattus norvegicus, UniProt P61169); test: Binding affinity against Dopamine receptor D2 from rat striatal membranes, using [3H]sulpiride as radioligand.
Summary of the method: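 Rat (male Sprague–Dawley, 200–250 g) caudate putamen membranes, freshly prepared in 50 mM Tris pH 7.4 and washed by centrifugation. Incubation with 3 nM [³H]sulpiride (final) for 30 min at 37 °C, in triplicate. Nonspecific binding defined with 10 μM sulpiride. Filtration, scintillation counting, Ki by LIGAND; at least three determinations.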

D(2) dopamine receptor, sequence (P61169 whole entry): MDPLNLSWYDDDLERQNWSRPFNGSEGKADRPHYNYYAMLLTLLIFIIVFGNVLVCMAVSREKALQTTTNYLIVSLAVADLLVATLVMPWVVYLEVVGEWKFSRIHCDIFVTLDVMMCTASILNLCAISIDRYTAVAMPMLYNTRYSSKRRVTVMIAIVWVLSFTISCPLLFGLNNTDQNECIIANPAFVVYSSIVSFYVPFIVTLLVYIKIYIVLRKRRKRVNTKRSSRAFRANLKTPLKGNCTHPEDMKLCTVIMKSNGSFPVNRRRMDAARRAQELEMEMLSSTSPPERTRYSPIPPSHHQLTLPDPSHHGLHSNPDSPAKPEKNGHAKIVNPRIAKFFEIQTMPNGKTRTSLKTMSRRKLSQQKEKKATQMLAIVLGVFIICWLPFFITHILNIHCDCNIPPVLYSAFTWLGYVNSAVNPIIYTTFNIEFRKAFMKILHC
D(1A) dopamine receptor, sequence (P18901 whole entry): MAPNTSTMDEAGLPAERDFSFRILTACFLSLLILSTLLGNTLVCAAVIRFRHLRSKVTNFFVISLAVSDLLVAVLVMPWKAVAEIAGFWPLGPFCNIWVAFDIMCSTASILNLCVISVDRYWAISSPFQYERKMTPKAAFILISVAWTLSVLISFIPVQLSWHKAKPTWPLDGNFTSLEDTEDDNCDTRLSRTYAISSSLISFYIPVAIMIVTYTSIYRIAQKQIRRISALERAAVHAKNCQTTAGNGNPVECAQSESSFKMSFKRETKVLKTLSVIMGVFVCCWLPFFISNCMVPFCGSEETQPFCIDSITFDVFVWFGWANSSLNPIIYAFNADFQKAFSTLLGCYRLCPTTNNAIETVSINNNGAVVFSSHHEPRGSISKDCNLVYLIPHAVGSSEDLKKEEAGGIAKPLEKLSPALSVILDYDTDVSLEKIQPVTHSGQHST

Ki (D(1A) dopamine receptor) [nM] | Ki (D(2) dopamine receptor) [nM] | Compound
75.7 | 3570 | CNCCCCCCN1CCc2cc(Cl)c(O)cc2C(c2ccccc2)C1 (centres undefined)
811 | 4130 | CN(C)CCCCN1CCc2cc(Cl)c(O)cc2C(c2ccccc2)C1 (centres undefined)
634 | 2360 | CCCCN1CCc2cc(Cl)c(O)cc2C(c2ccccc2)C1 (centres undefined)
> 10000 | 9150 | COc1cc2c(cc1Cl)CCN(CCCCN(C)C)CC2c1ccccc1 (centres undefined)
> 10000 | > 10000 | COc1cc2c(cc1OC)C(c1ccccc1)CN(CCCCN(C)C)CC2 (centres undefined)
75 | 4280 | NCCCCN1CCc2cc(Cl)c(O)cc2C(c2ccccc2)C1 (centres undefined)
1490 | > 10000 | CN(C)CCCCN1CCc2cc(Br)c(O)cc2C(c2ccccc2)C1 (centres undefined)
> 10000 | 2490 | COc1cc2c(cc1Br)CCN(CCCCN(C)C)CC2c1ccccc1 (centres undefined)
4820 | > 10000 | CN(C)CCCCN1CCc2cc(O)c(O)cc2C(c2ccccc2)C1 (centres undefined)
553 | 2030 | O=CNCCCCCCN1CCc2cc(Cl)c(O)cc2C(c2ccccc2)C1 (centres undefined)
321 | 2490 | NCCCCCCN1CCc2cc(Cl)c(O)cc2C(c2ccccc2)C1 (centres undefined)
607 | 7410 | NCCCC(=O)N1CCc2cc(Cl)c(O)cc2C(c2ccccc2)C1 (centres undefined)
106 | > 10000 | CNCCCCN1CCc2cc(Cl)c(O)cc2C(c2ccccc2)C1 (centres undefined)

Compound | Ki (D(1A) dopamine receptor) [nM] | Ki (D(2) dopamine receptor) [nM]
CN(C)CCCCCCN1CCc2cc(Cl)c(O)cc2C(c2ccccc2)C1 (centres undefined) | 49.3 | 3450
BC#N.CN(C)CCCCCCN1CCc2cc(Cl)c(O)cc2C(c2ccccc2)C1 (centres undefined) | 142 | –
